Tests used:
B2 bradykinin receptor [1] = target: T1, B2 bradykinin receptor (Homo sapiens, UniProt P30411); test: Inhibition specific binding of [3H]BK (1.0 nM) to human Bradykinin receptor B2 which was expressed in CHO (Chinese hamster ovary) cells by 50%.; type: cell-based
T1 sequence (P30411 whole entry): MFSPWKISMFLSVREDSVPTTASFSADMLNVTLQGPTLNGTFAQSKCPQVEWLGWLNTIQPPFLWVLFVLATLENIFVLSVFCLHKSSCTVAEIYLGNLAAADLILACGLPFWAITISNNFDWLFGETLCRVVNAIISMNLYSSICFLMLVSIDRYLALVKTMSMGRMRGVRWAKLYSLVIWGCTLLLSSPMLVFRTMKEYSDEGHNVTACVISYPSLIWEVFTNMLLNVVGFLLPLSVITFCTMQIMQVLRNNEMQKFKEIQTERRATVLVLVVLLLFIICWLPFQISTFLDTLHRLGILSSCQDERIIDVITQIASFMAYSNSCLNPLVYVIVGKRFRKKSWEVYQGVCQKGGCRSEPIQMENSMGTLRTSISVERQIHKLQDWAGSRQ
Procedure, shortened: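 CHO (dhfr−) cells stably expressing human B2 receptor, seeded at 3.0 × 10^4 cells/well and cultured 1 day. Whole cells incubated with 1.0 nM [3H]BK plus compound for 2 h at 4 °C in HEPES/N-methyl-D-glucamine buffer pH 7.2 with bacitracin, enalaprilat and BSA. Washed, solubilized in SDS/NaOH and counted. Nonspecific binding with 1 μM BK; DMSO below 3%; three experiments.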

B2 bradykinin receptor [2] = target: T2, B2 bradykinin receptor (Cavia porcellus, UniProt O70526); test: Concentration required to inhibit specific binding of [ 3H]BK (0.06 nM) to Bradykinin receptor B2 in guinea pig ileum membrane preparations by 50%.; type: cell membranes
T2 sequence (O70526 whole entry): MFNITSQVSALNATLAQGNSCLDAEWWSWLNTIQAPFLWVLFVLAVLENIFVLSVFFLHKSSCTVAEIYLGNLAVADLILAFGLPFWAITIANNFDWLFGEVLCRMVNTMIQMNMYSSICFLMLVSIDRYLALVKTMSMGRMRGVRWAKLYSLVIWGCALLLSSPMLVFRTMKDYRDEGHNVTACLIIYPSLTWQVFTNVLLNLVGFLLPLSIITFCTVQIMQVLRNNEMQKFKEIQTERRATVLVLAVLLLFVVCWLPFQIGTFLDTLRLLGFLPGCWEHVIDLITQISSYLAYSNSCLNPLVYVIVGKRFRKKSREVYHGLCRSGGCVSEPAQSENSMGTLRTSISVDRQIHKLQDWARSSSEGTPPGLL
Procedure, shortened: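 Ileal membranes from male Hartley guinea pigs (0.2 mg protein/mL) in TES buffer pH 6.8 with phenanthroline, bacitracin, DTT, captopril and BSA. Incubated with 0.06 nM [3H]BK plus compound for 60 min at room temperature, then filtered through GF/B and counted by scintillation.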

Cavia porcellus [3] = test: Inhibition of Bradykinin induced Bronchoconstriction in anaesthetized guinea pig at 0.32mg/kg, po; type: functional
Procedure, shortened: (§1)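 Male Hartley guinea pigs (470–750 g), fasted overnight, anesthetized with ip pentobarbital (30 mg/kg) and ventilated at 10 mL/kg, 60 breaths/min. Given alcuronium (0.5 mg/kg iv) and propranolol (10 mg/kg sc). BK 5 μg/kg iv, with bronchoconstriction read as peak pulmonary insufflation pressure (modified Konzett–Rössler).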

Cavia porcellus [4] = test: In vivo inhibition of Bradykinin induced Bronchoconstriction in anaesthetized guinea pig following 1 mg/kg p.o.; type: functional; conditions: route oral; procedure, shortened: as §1
B2 bradykinin receptor [5] = target: T1, B2 bradykinin receptor; test: Concentration required to inhibit specific binding of [3H]BK (1.2 nM) to A-431 cells (human epidermoid carcinoma) which express Bradykinin receptor B2 by 50%.; type: cell-based

SMILES | IC50 (B2 bradykinin receptor [1]) [nM] | IC50 (B2 bradykinin receptor [2]) [nM] | inhibition in vivo at 0.32 mg/kg (Cavia porcellus [3]) [%] | inhibition in vivo at 1 mg/kg (Cavia porcellus [4]) [%] | IC50 (B2 bradykinin receptor [5]) [nM]
Cc1ccc2cccc(OCc3c(Cl)ccc(N(C)C(=O)CNC(=O)/C=C/c4ccc(/C=C/c5ccncc5)nc4)c3Cl)c2n1 | 0.51 | 0.76 | 43.6 | 87.3 | 
Cc1cnc2cccc(OCc3c(Cl)ccc(N(C)C(=O)CNC(=O)/C=C/c4ccc(N5CCCC5=O)cc4)c3Cl)c2n1 | 26 | 1.1 |  |  | 
Cc1ccc2cccc(OCc3c(Cl)ccc(N(C)C(=O)CNC(=O)/C=C/c4cccc(C(=O)N(C)C)c4)c3Cl)c2n1 |  | 1.1 |  |  | 14
COc1nc2c(OCc3c(Cl)ccc(N(C)C(=O)CNC(=O)/C=C/c4ccc(C(=O)N(C)C)cc4)c3Cl)cccc2n1C | 14 | 0.94 |  | 87.7 | 
COc1nc2c(OCc3c(C)ccc(N(C)C(=O)CNC(=O)/C=C/c4ccc(NC(C)=O)nc4)c3C)cccc2n1C | 8.5 | 0.94 | 75.2 | 98.4 | 
Cc1ccc2cccc(OCc3c(Cl)ccc(N(C)C(=O)CNC(=O)/C=C/c4ccc(C(=O)Nc5ccccc5)cc4)c3Cl)c2n1 | 11 | 6.3 |  |  | 
Cc1cnc2cccc(OCc3c(C)ccc(N(C)C(=O)CNC(=O)/C=C/c4ccc(N5CCCC5=O)cc4)c3C)c2n1 | 46 | 2.4 |  |  | 
CNC(=O)c1ccc(/C=C/C(=O)NCC(=O)N(C)c2ccc(C)c(COc3cccc4ncc(C)nc34)c2C)cc1 | 17 | 3.5 |  |  | 
CCOC(=O)Cc1nc2c(OCc3c(C)ccc(N(C)C(=O)CNC(=O)/C=C/c4ccc(C(=O)NC)cc4)c3C)cccc2n1C | 8400 | 1100 |  |  | 
CNC(=O)c1ccc(/C=C/C(=O)NCC(=O)N(C)c2ccc(C)c(COc3cccc4c3nc(N(C)C)n4C)c2C)cc1 | 160 | 38 |  |  | 
CNC(=O)c1ccc(/C=C/C(=O)NCC(=O)N(C)c2ccc(Cl)c(COc3cccc4c3nc(-c3ccccc3)n4C)c2Cl)cc1 | > 1000 | 510 |  |  | 
COc1nc2c(OCc3c(Cl)ccc(N(C)C(=O)CNC(=O)/C=C/c4ccc(NC(C)=O)nc4)c3Cl)cccc2n1C | 4.2 | 0.65 |  | 55.4 | 
CNC(=O)c1ccc(/C=C/C(=O)NCC(=O)N(C)c2ccc(C)c(COc3cccc4c3nc(NC)n4C)c2C)cc1 | 670 | 94 |  |  | 
CNC(=O)c1ccc(/C=C/C(=O)NCC(=O)N(C)c2ccc(C)c(COc3cccc4c3nc(C(C)=O)n4C)c2C)cc1 | 94 | 200 |  |  | 
CNC(=O)c1ccc(/C=C/C(=O)NCC(=O)N(C)c2ccc(C)c(COc3cccc4c3nc(SC)n4C)c2C)cc1 | 79 | 9.5 |  |  | 
CCOc1nc2c(OCc3c(C)ccc(N(C)C(=O)CNC(=O)/C=C/c4ccc(C(=O)NC)cc4)c3C)cccc2n1C | 730 | 90 |  |  | 
CNC(=O)c1ccc(/C=C/C(=O)NCC(=O)N(C)c2ccc(C)c(COc3cccc4c3nc(COC)n4C)c2C)cc1 | 9100 | 1000 |  |  | 
CNC(=O)c1ccc(/C=C/C(=O)NCC(=O)N(C)c2ccc(C)c(COc3cccc4ncc(C)nc34)c2C)cn1 | 590 | 18 |  |  | 
Cc1cnc2cccc(OCc3c(C)ccc(N(C)C(=O)CNC(=O)/C=C/c4ccc(C(=O)N(C)C)cc4)c3C)c2n1 | 130 | 4.1 |  |  | 
Cc1cnc2cccc(OCc3c(Cl)ccc(N(C)C(=O)CNC(=O)/C=C/c4ccc(C(=O)N(C)C)cc4)c3Cl)c2n1 | 44 | 1.9 |  |  | 
Cc1ccc2cccc(OCc3c(Cl)ccc(N(C)C(=O)CNC(=O)/C=C/c4ccc(C(=O)Nc5ccccn5)cc4)c3Cl)c2n1 | 30 | 11 |  |  | 
CNC(=O)c1ccc(/C=C/C(=O)NCC(=O)N(C)c2ccc(Cl)c(COc3cccc4c(C)c(C)oc34)c2Cl)cc1 | 270 | 23 |  |  | 

SMILES | IC50 (B2 bradykinin receptor [1]) [nM] | IC50 (B2 bradykinin receptor [2]) [nM] | inhibition in vivo at 0.32 mg/kg (Cavia porcellus [3]) [%] | inhibition in vivo at 1 mg/kg (Cavia porcellus [4]) [%] | IC50 (B2 bradykinin receptor [5]) [nM]
CC(=O)Nc1ccc(/C=C/C(=O)NCC(=O)N(C)c2ccc(C)c(COc3cccc4ncc(C)nc34)c2C)cn1 | 130 | 48 |  |  | 
CCn1c(C)nc2c(OCc3c(Cl)ccc(N(C)C(=O)CNC(=O)/C=C/c4ccc(C(=O)NC)cc4)c3Cl)cccc21 | 48 | 8.9 |  |  | 
CNC(=O)c1ccc(/C=C/C(=O)NCC(=O)N(C)c2ccc(Cl)c(COc3cccn4c(Br)c(C)nc34)c2Cl)cc1 | 9 |  |  |  | 
Cc1ccc2cccc(OCc3c(Cl)ccc(N(C)C(=O)CNC(=O)/C=C/c4ccc(C(=O)Nc5ccncc5)cc4)c3Cl)c2n1 | 1.8 | 1.1 |  | 29.5 | 
Cc1ccc2cccc(OCc3c(Cl)ccc(N(C)C(=O)CNC(=O)/C=C/c4ccc(C(=O)Nc5cccnc5)cc4)c3Cl)c2n1 | 7.5 | 0.62 |  | 46.8 | 
CNC(=O)c1ccc(/C=C/C(=O)NCC(=O)N(C)c2ccc(C)c(COc3cccc4ccc(C)nc34)c2C)cn1 | 58 | 2.2 |  |  | 
CNC(=O)c1ccc(/C=C/C(=O)NCC(=O)N(C)c2ccc(Cl)c(COc3cccc4ccc(C)nc34)c2Cl)cn1 | 4.6 | 0.68 | 68.4 | 93.9 | 
Cc1ccc2cccc(OCc3c(C)ccc(N(C)C(=O)CNC(=O)/C=C/c4ccc(N5CCCC5=O)nc4)c3C)c2n1 | 39 | 1.4 |  |  | 
Cc1ccc2cccc(OCc3c(Cl)ccc(N(C)C(=O)CNC(=O)/C=C/c4cccnc4)c3Cl)c2n1 | 470 | 0.79 | 63.7 | 97.2 | 
Cc1ccc2cccc(OCc3c(Cl)ccc(N(C)C(=O)CNC(=O)/C=C/c4ccc(C(=O)Nc5ccncc5)nc4)c3Cl)c2n1 | 2.5 | 15 |  | 60 | 
CNC(=O)c1ccc(/C=C/C(=O)NCC(=O)N(C)c2ccc(C)c(COc3cccc4ccc(C)nc34)c2C)cc1 | 4.8 | 0.97 | 79 | 90.5 | 
Cc1nc2c(OCc3c(Cl)ccc(N(C)C(=O)CNC(=O)/C=C/c4ccc(C(=O)N(C)C)cc4)c3Cl)cccn2c1Br | 2.2 |  |  |  | 
CC(=O)Nc1ccc(/C=C/C(=O)NCC(=O)N(C)c2ccc(Cl)c(COc3cccc4ccc(C)nc34)c2Cl)cc1 | 1.9 | 0.5 | 33.2 | 80 | 
Cc1ccc2cccc(OCc3c(Cl)ccc(N(C)C(=O)CNC(=O)/C=C/c4ccccc4)c3Cl)c2n1 | 340 | 0.69 |  | 25.2 | 
Cc1ccc2cccc(OCc3c(C)ccc(N(C)C(=O)CNC(=O)/C=C/c4ccc(N5CCCC5=O)cc4)c3C)c2n1 | 9.3 | 0.47 | 75.7 | 94.9 | 
Cc1ccc2cccc(OCc3c(Cl)ccc(N(C)C(=O)CNC(=O)/C=C/c4ccc(C(=O)N(C)C)cc4)c3Cl)c2n1 | 3.9 | 1.3 | 50.8 | 89.7 | 
Cc1ccc2cccc(OCc3c(Cl)ccc(N(C)C(=O)CNC(=O)/C=C/c4ccc(N5CCCC5=O)cc4)c3Cl)c2n1 | 3.2 | 0.55 | 44.7 | 85.3 | 
Cc1ccc2cccc(OCc3c(Cl)ccc(N(C)C(=O)CNC(=O)/C=C/c4ccc(N5CCCC5=O)nc4)c3Cl)c2n1 | 5.2 | 0.13 | 68.6 | 89.9 | 
CC(=O)Nc1ccc(/C=C/C(=O)NCC(=O)N(C)c2ccc(C)c(COc3cccc4ccc(C)nc34)c2C)cn1 | 8.5 | 0.82 | 55.5 | 98.2 | 
Cc1ccc2cccc(OCc3c(Cl)ccc(N(C)C(=O)CNC(=O)/C=C/c4ccc(NC(=O)c5ccncc5)nc4)c3Cl)c2n1 | 2.8 | 3.3 |  | 68.8 | 
CC(=O)Nc1ccc(/C=C/C(=O)NCC(=O)N(C)c2ccc(Cl)c(COc3cccc4ccc(C)nc34)c2Cl)cn1 [FR-173657] | 1.4 | 0.46 | 73.2 | 94.4 | 

— ChEMBL document CHEMBL1131138, “A novel class of orally active non-peptide bradykinin B2 receptor antagonists. 3. Discovering bioisosteres of the imidazo[1,2-a] pyridine moiety” (J Med Chem, 1998)
